Experimental data reported in ChEMBL document CHEMBL2406995, “Cytotoxic indole alkaloids from Tabernaemontana divaricata” (J Nat Prod, 2013).

Columns and labels:
Format in all cases: functional, cell-based
[1] = test system: SW480; assay: Cytotoxicity against human SW480 cells after 48 hrs by MTT assay; conditions: SW480, 48 h
Method in brief: (§1)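 Adherent cells grown in RPMI1640 or DMEM plus 10% FBS at 37 °C, 5% CO2. They were seeded in 96-well plates and left 12 h to adhere before dosing. MTT viability was used to plot growth curves, and IC50 was calculated by Reed and Muench's method.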

[2] = test system: MCF7; assay: Cytotoxicity against human MCF7 cells after 48 hrs by MTT assay; conditions: MCF7, 48 h; method in brief: as §1
[3] = test system: A549; assay: Cytotoxicity against human A549 cells after 48 hrs by MTT assay; conditions: A549, 48 h; method in brief: as §1
[4] = Cytotoxicity against human […] cells after 48 hrs by MTT assay; method in brief: as §1
[5] = test system: HL-60; assay: Cytotoxicity against human HL60 cells after 48 hrs by MTT assay; conditions: HL-60, 48 h
Method in brief: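 Suspension (leukemia) cells seeded just before drug addition at an initial density of 1 × 10^5 cells/mL. They were grown in RPMI1640 or DMEM with 10% FBS, 5% CO2, 37 °C. Cells were exposed for 48 h to […], 0.32, 1.6, 8 and 40 μM in triplicate, with cisplatin as positive control. Viability was read by MTT and IC50 was derived by Reed and Muench's method.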

| SMILES | IC50 [1] [µM] | IC50 [2] [µM] | IC50 [3] [µM] | IC50 [4] [µM] | IC50 [5] [µM] |
| --- | --- | --- | --- | --- | --- |
| CC[C@@]12CC[C@@H]3N(C)c4ccc([C@@H]5[C@H]6O[C@H]6[C@@]6(CC)CC(C(=O)OC)=C7Nc8c(cc(O)c(OC)c8OC)[C@@]78CCN5[C@@H]68)cc4[C@@]34CCN(C[C@H]3O[C@H]31)[C@@H]24 [CONOFOLINE] | 13.7 | 14 | 10.3 | 10.3 | 0.8 |
| C/C=C1/CN(C)[C@H]2Cc3c([nH]c4ccccc34)[C@H](c3cc4c5c([nH]c4cc3OC)[C@]3(C(=O)OC)C[C@@H]4C[C@H](CC)[C@@H]3N(CC5)C4)C[C@H]1[C@]2(CO)C(=O)OC | 13.4 | 12.6 | 14.8 | 12.3 | 2.68 |
| CC[C@H]1C[C@@H]2CN3CCc4c([nH]c5c([C@H]6C[C@H]7[C@]8(C(=O)OC)CO[C@H](N(C)[C@H]8Cc8c6[nH]c6ccccc86)[C@@]76O[C@@H]6C)c(OC)ccc45)[C@](C(=O)OC)(C2)[C@H]13 | 2.59 | 3.1 | 3.52 | 3.41 | 0.79 |
| C/C=C1/CN(C)[C@H]2Cc3c([nH]c4ccccc34)[C@@H](c3c(O)ccc4c5c([nH]c34)[C@]3(C(=O)OC)C[C@H]4C[C@H](CC)[C@@H]3N(CC5)C4)C[C@@H]1[C@]2(CO)C(=O)OC | 2.72 | 3.02 | 9.4 | 3.75 | 2.9 |
| C/C=C1/CN(C)[C@H]2Cc3c([nH]c4ccccc34)[C@H](c3cc4[nH]c5c(c4cc3OC)CCN3C[C@H]4C[C@H](CC)[C@H]3[C@H]5C4)C[C@H]1[C@]2(CO)C(=O)OC | 13 | 13.2 | 28.5 | 14.8 | 3.88 |
| CC[C@@]12CC(C(=O)OC)=C3Nc4cc5c(cc4[C@@]34CCN(C[C@H]3O[C@H]31)[C@@H]24)[C@@H]1[C@H](O5)[C@@H](O)[C@@]2(CC)CC(C(=O)OC)=C3Nc4c(cc(O)c(OC)c4OC)[C@@]34CCN1[C@@H]24 [CONOPHYLLINE] | 1.49 | 1.02 | 0.21 | 0.35 | 0.17 |
| C/C=C1/CN(C)[C@H]2Cc3c([nH]c4ccccc34)[C@H](c3cc4[nH]c5c(c4cc3OC)CCN3C[C@H]4C[C@H](CC)[C@H]3[C@@]5(C(=O)OC)C4)C[C@H]1[C@]2(CO)C(=O)OC | 16.5 | 13.3 | 16.5 | 9.86 | 2.35 |
| CC[C@H]1C[C@H]2C[C@H]3c4[nH]c5ccc(OC)cc5c4CCN([C@@H]13)[C@@H]2CC(C)=O | 13 | 13.2 | 28.5 | 14.8 | 3.88 |
